Assay results collected from several papers.
Each line is one published result; the experiments were not run side by side.

SMILES	system	conditions	endpoint	value
N#C[C@@]12C[C@@H]1[C@@H](n1cnc3c(N[C@@H](C4CCC4)C4CC4)nc(I)nc31)[C@H](O)[C@@H]2O	male Wistar rat, plasma	oral, 1 mg/kg	MRT(0-t)	1.59 h
O=C1c2ccncc2C(=O)c2c1[nH]c1ccccc21	rat, plasma	intravenous, 1 mg/kg, single dose	MRT	2.4 h
COc1ccc([C@@H](O)c2cc(-c3ncnc4cc(N5CCOCC5)ccc34)c(F)cc2Cl)nn1	human, plasma	oral, 200 mg, single dose, patients	Tmax	2.02 h
C[C@H]1[C@@H](O)O[C@@H]2O[C@@]3(C)CC[C@H]4[C@H](C)CC[C@@H]1[C@@]24OO3	Sprague-Dawley rat, plasma	oral, 10 mg/kg	MRT(0-t)	2.93 h
Cn1cc(Nc2nc(N)nc(-c3cccc(-n4ccc5cc(C6CC6)cc(F)c5c4=O)c3CO)n2)cn1	human, plasma	oral, 300 mg, single dose, fasted, suspension	Tmax	2.52 h
O=C1CC[C@H](N2Cc3cc(N4CCN(CC5CCN(c6ccc([C@@H]7c8ccc(O)cc8CC[C@@H]7c7ccccc7)cc6)CC5)CC4)ccc3C2=O)C(=O)N1	female Sprague-Dawley rat, plasma	oral, 20 mg/kg, fed	MRT(0-inf)	12 h
COc1ccc([C@@H]2Sc3ccccc3N(CCN(C)C)C(=O)[C@@H]2OC(C)=O)cc1	Sprague-Dawley rat, hepatocytes	2 µM, 4 h, pH 7.4	fraction unbound	0.89
NS(=O)(=O)OC[C@@H]1C[C@@H](n2ccc3c(N[C@H]4CCc5ccccc54)ncnc32)C[C@@H]1O	human, plasma	intravenous, 25 mg/m², patients	Tmax	1.04 h
CC(C)NCC(O)COc1cccc2ccccc12 (stereo not shown)	Sprague-Dawley rat, hepatocytes	2 µM, 4 h, pH 7.4	fraction unbound	0.88
CN1CC[C@@H](c2c(O)cc(O)c3c(=O)cc(-c4ccc(C(F)(F)F)cc4Cl)oc23)[C@@H]1CO	human, plasma	oral, 100 mg, patients	Tmax	3.9 h
